Measurements as given in ChEMBL document CHEMBL2375287, “A novel series of histamine H4 receptor antagonists based on the pyrido[3,2-d]pyrimidine scaffold: comparison of hERG binding and target residence time with PF-3893787” (Bioorg Med Chem Lett, 2013).

Legend:
Histamine H4 receptor [1] = biological target: T1, Histamine H4 receptor (Homo sapiens, UniProt Q9H3N8); assay: Displacement of [3H]histamine from human histamine H4 receptor expressed in HEK cells; format: cell-based, HEK293
Outline: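 Displacement of [3H]histamine from membranes of HEK cells transiently expressing human H4R, H3R or H1R. pKi given as mean ± SEM of at least three independent measurements; n = 2 where noted.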

Homo sapiens = species: Homo sapiens; assay: Selectivity ratio of Ki for human histamine H3 receptor to Ki for human histamine H4 receptor
[2] = biological target: Voltage-gated inwardly rectifying potassium channel KCNH2 (Homo sapiens, UniProt Q12809); assay: Displacement of [3H]astemizole from human ERG channel
Sequence of Voltage-gated inwardly rectifying potassium channel KCNH2 (Q12809 whole entry): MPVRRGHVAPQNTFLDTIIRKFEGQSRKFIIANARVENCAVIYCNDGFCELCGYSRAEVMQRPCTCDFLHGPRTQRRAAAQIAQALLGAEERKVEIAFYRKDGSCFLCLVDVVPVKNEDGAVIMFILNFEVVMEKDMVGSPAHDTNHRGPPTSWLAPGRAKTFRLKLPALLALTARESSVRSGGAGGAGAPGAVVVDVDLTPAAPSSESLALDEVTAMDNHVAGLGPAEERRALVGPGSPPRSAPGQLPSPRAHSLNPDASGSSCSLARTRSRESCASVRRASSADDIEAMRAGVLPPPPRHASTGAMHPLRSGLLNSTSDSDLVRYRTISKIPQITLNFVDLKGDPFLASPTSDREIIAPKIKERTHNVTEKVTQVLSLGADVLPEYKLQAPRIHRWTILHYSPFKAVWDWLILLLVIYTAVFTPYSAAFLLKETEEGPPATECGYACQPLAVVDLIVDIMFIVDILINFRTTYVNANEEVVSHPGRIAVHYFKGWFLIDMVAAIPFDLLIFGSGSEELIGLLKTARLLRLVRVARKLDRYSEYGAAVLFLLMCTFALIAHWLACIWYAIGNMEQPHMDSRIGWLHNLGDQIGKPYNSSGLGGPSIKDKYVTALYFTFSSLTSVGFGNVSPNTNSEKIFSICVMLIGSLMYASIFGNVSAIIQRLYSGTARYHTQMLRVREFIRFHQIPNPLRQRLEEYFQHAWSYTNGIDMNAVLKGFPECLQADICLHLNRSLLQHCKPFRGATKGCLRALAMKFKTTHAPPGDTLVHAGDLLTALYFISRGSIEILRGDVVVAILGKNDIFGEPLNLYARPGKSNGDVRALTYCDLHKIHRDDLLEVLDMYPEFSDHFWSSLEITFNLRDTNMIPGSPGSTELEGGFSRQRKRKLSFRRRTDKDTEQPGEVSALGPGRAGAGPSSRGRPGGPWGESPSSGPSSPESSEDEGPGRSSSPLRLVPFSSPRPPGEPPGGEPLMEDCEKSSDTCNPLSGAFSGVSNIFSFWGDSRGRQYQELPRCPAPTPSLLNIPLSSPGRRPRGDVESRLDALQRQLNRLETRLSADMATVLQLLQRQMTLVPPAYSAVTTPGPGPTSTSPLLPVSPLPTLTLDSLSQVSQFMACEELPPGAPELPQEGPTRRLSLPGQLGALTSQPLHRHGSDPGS

Histamine H3 receptor = Histamine H3 receptor (Homo sapiens, UniProt Q9Y5N1); assay: Displacement of [3H]histamine from human histamine H3 receptor expressed in HEK cells; format: cell-based, HEK293
Sequence of Histamine H3 receptor (Q9Y5N1 whole entry): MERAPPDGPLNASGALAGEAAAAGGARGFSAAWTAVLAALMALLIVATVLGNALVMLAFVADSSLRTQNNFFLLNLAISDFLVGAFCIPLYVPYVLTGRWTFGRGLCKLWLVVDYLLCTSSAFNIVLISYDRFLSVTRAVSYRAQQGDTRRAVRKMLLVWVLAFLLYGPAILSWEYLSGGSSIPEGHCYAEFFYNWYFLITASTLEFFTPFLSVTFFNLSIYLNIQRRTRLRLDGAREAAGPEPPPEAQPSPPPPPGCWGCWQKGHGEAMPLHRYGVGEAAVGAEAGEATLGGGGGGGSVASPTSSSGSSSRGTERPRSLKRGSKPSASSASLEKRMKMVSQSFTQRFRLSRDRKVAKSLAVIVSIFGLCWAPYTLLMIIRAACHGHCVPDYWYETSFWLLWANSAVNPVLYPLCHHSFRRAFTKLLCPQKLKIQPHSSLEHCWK

Histamine H2 receptor = Histamine H2 receptor (Homo sapiens, UniProt P25021); assay: Displacement of [3H]histamine from human histamine H2 receptor expressed in HEK cells
Sequence of Histamine H2 receptor (P25021 whole entry): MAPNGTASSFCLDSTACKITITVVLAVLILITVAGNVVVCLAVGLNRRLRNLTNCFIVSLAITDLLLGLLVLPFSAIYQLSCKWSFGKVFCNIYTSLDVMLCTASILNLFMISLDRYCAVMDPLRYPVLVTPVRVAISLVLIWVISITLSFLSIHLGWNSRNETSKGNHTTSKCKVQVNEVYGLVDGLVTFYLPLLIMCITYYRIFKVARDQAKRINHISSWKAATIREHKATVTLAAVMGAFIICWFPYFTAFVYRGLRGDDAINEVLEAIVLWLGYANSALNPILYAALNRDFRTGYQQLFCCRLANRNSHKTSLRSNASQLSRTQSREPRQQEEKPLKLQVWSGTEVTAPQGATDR

Histamine H4 receptor [3] = biological target: Histamine H4 receptor (Rattus norvegicus, UniProt Q91ZY1); assay: Binding affinity to rat histamine H4 receptor
Sequence of Histamine H4 receptor (Rattus norvegicus, UniProt Q91ZY1) (Q91ZY1 whole entry): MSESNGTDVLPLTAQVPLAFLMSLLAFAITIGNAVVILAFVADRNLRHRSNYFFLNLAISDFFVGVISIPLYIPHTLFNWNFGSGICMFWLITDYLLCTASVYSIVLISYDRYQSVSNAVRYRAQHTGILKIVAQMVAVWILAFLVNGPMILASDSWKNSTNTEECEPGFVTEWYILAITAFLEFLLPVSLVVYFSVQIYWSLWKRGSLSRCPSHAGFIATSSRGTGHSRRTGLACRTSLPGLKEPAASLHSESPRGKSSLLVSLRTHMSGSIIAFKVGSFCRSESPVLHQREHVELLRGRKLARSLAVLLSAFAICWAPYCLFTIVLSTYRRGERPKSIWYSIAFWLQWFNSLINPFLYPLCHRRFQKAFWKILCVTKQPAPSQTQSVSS

Histamine H1 receptor = Histamine H1 receptor (Homo sapiens, UniProt P35367); assay: Displacement of [3H]histamine from human histamine H1 receptor expressed in HEK cells
Sequence of Histamine H1 receptor (P35367 whole entry): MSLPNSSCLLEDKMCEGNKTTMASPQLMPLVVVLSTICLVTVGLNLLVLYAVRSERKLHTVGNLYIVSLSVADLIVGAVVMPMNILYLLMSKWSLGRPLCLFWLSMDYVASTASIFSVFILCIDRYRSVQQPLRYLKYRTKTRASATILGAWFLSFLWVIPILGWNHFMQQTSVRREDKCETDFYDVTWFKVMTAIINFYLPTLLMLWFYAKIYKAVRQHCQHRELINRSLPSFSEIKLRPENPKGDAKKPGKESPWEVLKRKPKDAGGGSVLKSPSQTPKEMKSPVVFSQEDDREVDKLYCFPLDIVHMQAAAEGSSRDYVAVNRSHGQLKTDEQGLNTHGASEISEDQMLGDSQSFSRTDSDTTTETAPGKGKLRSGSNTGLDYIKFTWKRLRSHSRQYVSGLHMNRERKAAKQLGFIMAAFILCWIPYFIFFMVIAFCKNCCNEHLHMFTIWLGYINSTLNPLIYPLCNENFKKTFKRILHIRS

Histamine H4 receptor [4] = biological target: T1, Histamine H4 receptor; assay: Antagonist activity at human histamine H4 receptor expressed in HEK cells assessed as inhibition of histamine-induced [35S]GTPgammaS binding; format: functional, cell-based, HEK293; settings: for pKb: HEK293
Histamine H4 receptor [5] = biological target: T2, Histamine H4 receptor (Mus musculus, UniProt Q91ZY2); assay: Binding affinity to mouse histamine H4 receptor
T2 sequence (Q91ZY2 whole entry): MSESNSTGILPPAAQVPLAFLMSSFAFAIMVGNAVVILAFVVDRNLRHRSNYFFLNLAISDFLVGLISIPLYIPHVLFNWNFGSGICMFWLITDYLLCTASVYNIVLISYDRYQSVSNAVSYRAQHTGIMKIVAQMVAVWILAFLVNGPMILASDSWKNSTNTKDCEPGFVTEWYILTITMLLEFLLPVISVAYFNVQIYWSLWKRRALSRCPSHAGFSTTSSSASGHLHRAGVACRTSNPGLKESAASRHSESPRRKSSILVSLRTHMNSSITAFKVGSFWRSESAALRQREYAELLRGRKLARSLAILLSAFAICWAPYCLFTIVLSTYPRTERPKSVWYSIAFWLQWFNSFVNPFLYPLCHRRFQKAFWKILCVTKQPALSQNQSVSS

Histamine H4 receptor [6] = biological target: T1, Histamine H4 receptor; assay: Displacement of [3H]histamine from human histamine H4 receptor expressed in HEK cells by competitive kinetic analysis; format: cell-based, HEK293

Ki (Histamine H4 receptor [1]) [nM] | Ratio Ki (Homo sapiens) | Ki (Histamine H3 receptor) [nM] | Ki (Histamine H2 receptor) [nM] | Ki (Histamine H4 receptor [3]) [nM] | Ki (Histamine H1 receptor) [nM] | IC50 (Histamine H4 receptor [4]) [nM] | pKb (Histamine H4 receptor [4]) | Ki (Histamine H4 receptor [5]) [nM] | Kd (Histamine H4 receptor [6]) [nM] | SMILES | Ki [2] [nM]
7.08 | 98 | 692 |  |  |  |  |  |  |  | CNC1CN(c2nc(N)nc3cc(C4CC4)ccc23)C1 | 3630
25.1 |  | 832 |  |  |  |  |  |  |  | CNC1CN(c2nc(N)nc3cc(C(C)C)cnc23)C1 | 
11.2 | 89 | 617 |  |  |  |  |  |  |  | CCc1ccc2c(N3CC(NC)C3)nc(N)nc2c1 | 2450
21.9 | 8 | 178 |  |  |  |  |  |  |  | CN[C@@H]1CCN(c2nc(N)nc3cc(C4CC4)ccc23)C1 | 
12.3 | 27 | 331 |  |  |  |  |  |  |  | Nc1nc(N2CCNCC2)c2ccc(C3CCCC3)cc2n1 | 3390
6.46 | 23 | 151 | 2820 | 27.5 | 16600 | 97.7 | 8.2 | 19.5 | 10.2 | CNC1CN(c2nc(N)nc3cc(C4CCCC4)cnc23)C1 | > 100000
12.3 | 12 | 145 |  |  |  |  |  |  |  | CN[C@@H]1CCN(c2nc(N)nc3cc(C(C)C)cnc23)C1 | 
17 | 56 | 603 |  |  |  |  |  |  |  | CCc1ccc2c(N3CC[C@@H](NC)C3)nc(N)nc2c1 | 2750
9.33 |  | 214 |  |  |  |  |  |  |  | CCc1cnc2c(N3CCN(C)CC3)nc(N)nc2c1 | 
5.25 | 120 | 631 |  | 29.5 | 20900 | 70.8 | 8.33 | 15.1 | 13.5 | CNC1CN(c2nc(N)nc3cc(C4CC4)cnc23)C1 | > 100000
35.5 | 24 | 851 |  |  |  |  |  |  |  | CC(C)(C)c1ccc2c(N3CCNCC3)nc(N)nc2c1 | 
3.39 | 47 | 158 |  |  |  |  |  |  |  | CNC1CN(c2nc(N)nc3cc(C4CCCC4)ccc23)C1 | 832
53.7 | 186 | 9550 |  |  |  |  |  |  |  | CNC1CN(c2nc(N)nc3cc(C#N)cnc23)C1 | > 100000
9.12 | 166 | 1510 | 3160 | 138 | 11200 | 126 | 8.08 | 85.1 | 21.4 | CCc1cnc2c(N3CC[C@@H](NC)C3)nc(N)nc2c1 | 43700
11.5 | 13 | 155 |  |  |  |  |  |  |  | Nc1nc(N2CCNCC2)c2ccc(C3CC3)cc2n1 | 4680
10.7 | 72 | 776 | 14100 | 70.8 | 33900 | 112 | 8.14 | 50.1 | 8.51 | CCc1cnc2c(N3CC(NC)C3)nc(N)nc2c1 | 34700
15.1 | 32 | 490 |  |  |  |  |  |  |  | CNC1CN(c2nc(N)nc3cc(C(C)(C)C)ccc23)C1 | 
10.2 | 98 | 1000 |  |  |  |  |  |  |  | CN[C@@H]1CCN(c2nc(N)nc3cc(C4CC4)cnc23)C1 | > 100000
15.1 |  |  |  |  |  |  |  |  | 40.7 | Nc1nc(N2CCNCC2)c2ccc(-c3ccco3)cc2n1 | 
10.2 | 22 | 186 |  | 55 |  | 53.7 | 8.46 | 55 | 25.1 | CN[C@@H]1CCN(c2cc(NCC3CC3)nc(N)n2)C1 [ADRIFORANT] | 3470

SMILES | Ki (Histamine H4 receptor [1]) [nM] | Ratio Ki (Homo sapiens) | Ki (Histamine H3 receptor) [nM] | Ki (Histamine H2 receptor) [nM] | Ki (Histamine H4 receptor [3]) [nM] | Ki (Histamine H1 receptor) [nM] | IC50 (Histamine H4 receptor [4]) [nM] | pKb (Histamine H4 receptor [4]) | Ki (Histamine H4 receptor [5]) [nM] | Kd (Histamine H4 receptor [6]) [nM] | Ki [2] [nM]
CN1CCN(c2nc(N)nc3cccnc23)CC1 | 30.9 |  |  |  |  |  |  |  |  |  | 
CCc1ccc2c(N3CCNCC3)nc(N)nc2c1 | 14.8 | 15 | 219 |  |  |  |  |  |  |  | 1510
CN1CCN(c2nc(N)nc3ccccc23)CC1 | 44.7 |  |  |  |  |  |  |  |  |  | 
